APJ antag: antagonists of human APJ apelin receptor; 330,000 compounds, 0.32% hits; CHO-K1 APJ beta-arrestin complementation, luminescence; inhibition, % at 20 µM;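 active means inhibition above about 40% at 20 µM, limit read from the data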;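 further: cells challenged with 10 nM apelin-13 agonist together with compound; plate controls were apelin-13 plus DMSO wells for no effect and DMSO wells lacking apelin-13 for full effect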
CXCR6 inh: blocks human CXCR6 beta-arrestin recruitment. O00574. CHO-K1 PathHunter CXCR6 beta-arrestin, luminescence. inhibition, % at 20 µM. 360,000 compounds, 0.36% hits; in the data active means inhibition above about 34%, passing the limit was not always enough;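 further: antagonist mode with CXCL16 agonist at 10 nM final; 0% = 10 nM CXCL16 with DMSO and 100% = unstimulated wells without agonist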
Target sequence (O00574 whole entry, looked up): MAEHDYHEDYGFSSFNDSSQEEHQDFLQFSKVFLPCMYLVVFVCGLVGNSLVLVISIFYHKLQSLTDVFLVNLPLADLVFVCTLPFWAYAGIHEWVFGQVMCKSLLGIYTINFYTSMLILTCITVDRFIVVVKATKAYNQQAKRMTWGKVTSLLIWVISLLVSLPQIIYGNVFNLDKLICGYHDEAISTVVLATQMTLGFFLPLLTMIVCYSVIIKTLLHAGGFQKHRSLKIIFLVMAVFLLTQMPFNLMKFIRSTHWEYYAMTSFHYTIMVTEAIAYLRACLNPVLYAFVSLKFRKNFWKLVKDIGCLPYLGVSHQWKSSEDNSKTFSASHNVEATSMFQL
EBI2 antag: EBI2 (human) antagonism. P32249. EBI2 beta-arrestin recruitment, luminescence, 7a,25-OHC stimulated. inhibition, % at 5 µM. 360,000 compounds, 0.81% hits. AID 651636; in the data active means inhibition above about 38%;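 further: enzyme fragment complementation signal reports receptor beta-arrestin coupling in cells; 0% = agonist plus DMSO wells and 100% = wells without agonist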
m5-HT2A agonist: agonists of mouse serotonin 5-HT2A receptor (HTR2A). P35363. CHO-K1 mHTR2A beta-arrestin complementation, luminescence; percent of 30 µM serotonin response. activation, % at 7.6 µM. 360,000 compounds, 0.66% hits. AID 624169;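 active means activation above a run cutoff, the mean activation of all tested compounds plus 3 SD, cut at about 14% in these data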;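 further: 0% = plate median of compound wells and 100% = 30 µM serotonin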
CCR6 antagonist: blocks CCL20-driven beta-arrestin recruitment at human CCR6; AID 493098; 340,000 compounds, 0.49% hits; P51684; CHO-K1 CCR6 PathHunter beta-arrestin, luminescence, CCL20-stimulated; inhibition, % at 20 µM;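 active means compounds whose inhibition of the agonist-driven luminescence signal at 20 µM reaches about 50%, limit read from the data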;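 further: cells stimulated with CCL20 at 14 nM final; plate controls were DMSO with CCL20 for no effect and DMSO without agonist for full effect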
APJ agonist: APJ receptor agonism. P35414. CHO-K1 APJ PathHunter beta-arrestin, luminescence; 0% DMSO wells, 100% apelin. activation, % at 20 µM. 330,000 compounds, 0.11% hits. AID 2520;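 active means activation more than six SD over the plate average, tested at 20 µM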;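 further: 0% = DMSO alone and 100% = apelin-13 at 10 nM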
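system = engineered CHO-K1 APJ arrestin reporter cells | input = 1000 cells per well | timing = overnight seeding, 90 min compound at 25 °C, 1 h detection | measured by = enzyme-fragment complementation luminescence | read-out = beta-arrestin recruitment to APJ as agonist activity, luminescent signal | control set = negative DMSO alone, positive Apelin-13 at 10 nM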
OPRM1 ag: counter-screen for mouse HTR2A agonists: human mu opioid receptor agonists; activation, % at 9.3 µM; shares compounds with m5-HT2A agonist; U2OS OPRM1 beta-arrestin PathHunter, luminescence; DMSO 0%, DAMGO 9.3 µM 100%; 2,300 compounds, 5.3% hits;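 active means mean activation above the mean of DMSO-only wells plus 3 SD, cut at about 0.5% in these data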
HTR2A ag conf: confirmation of mouse HTR2A serotonin receptor agonists | shares compounds with m5-HT2A agonist | CHO-K1 PathHunter beta-arrestin recruitment, luminescence; DMSO 0%, 30 µM serotonin 100% | activation, % at 7.6 µM | 2,300 compounds, 19% hits | AID 624381;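 active means mean activation across triplicates above the hit threshold derived in the original primary screen, cut at about 15% in these data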
Active calls of the source: *; · = no result shown. Compounds with a hit are over-represented: about 2.1% of the library has one in this group of screens.

SMILES	APJ antag	CXCR6 inh	EBI2 antag	m5-HT2A agonist	CCR6 antagonist	APJ agonist	OPRM1 ag	HTR2A ag conf
COc1cccc(NC(=O)CN(C)C(=O)c2cc(S(=O)(=O)NCc3ccccc3)ccc2C)c1	-10	2	-1	-9	1	2	·	·
Cc1cc(C2=CC(=O)C[C@H](c3ccc4c(c3)OCO4)C2)ccc1F	11	-4	38	4	8	-4	·	·
CC(C)C(=O)Nc1ccc(-c2nc3ncccc3o2)cc1	1	1	-5	2	0	-1	·	·
O=C(Nc1oc2ccccc2c(=O)c1-c1ccc2c(c1)OCO2)c1ccco1	·	1	-5	14*	·	·	-1	-4
CC1(c2ccc(OC(F)F)cc2)NC(=O)N(CC(=O)NCCC2=CCCCC2)C1=O (stereo unspecified)	8	-8	-4	6	7	-3	·	·
CCN(CC)C(=O)Nc1ccc(Br)cc1	-1	3	4	23*	-5	-1	-1	-3
CC(C)c1ccc(NC(=O)COc2ccc(S(=O)(=O)N3CCOCC3)cc2)cc1	-2	-5	3	-5	6	2	·	·
COc1ccc(Br)cc1C(=O)CCC(=O)OCC(=O)Nc1cc(C(N)=O)cc(C(N)=O)c1	16	0	-5	-5	18	-5	·	·
NCCc1nc(-c2ccccc2)cs1	6	7	-4	35*	-4	3	-1	14
Cc1nnsc1C(=O)N1CCCC1(C)C(=O)O (stereo unspecified)	·	2	3	27*	·	·	-1	1
CC(C)NC(=O)C12CC3CC(C1)CC(C(=O)NC(C)C)(C3)C2	6	-6	-5	3	-11	-1	·	·
O=C(c1cccc(C(=O)N2CCN(Cc3ccccc3)CC2)c1)N1CCN(Cc2ccccc2)CC1	-5	-4	5	0	7	-1	·	·
COc1cc(OC)c(C(=O)NNC(=S)NC2CCCCC2)cc1OC	6	2	-10	0	7	1	·	·
O=[N+]([O-])c1nn(-c2ccccc2)n(O)c1=NCCc1ccccc1	-40	-13	-17	2	1	4	·	·
COc1ccc(CNC(=O)c2ccc(C(C)C)cc2)cc1	-5	2	28	15*	12	-2	0	3
CN1OC[C@@H]2CN(Cc3cc(Cl)cc(Cl)c3)[C@H](c3cccc(Oc4ccccc4)c3)C[C@@H]21	·	0	12	15*	28	·	-1	-3
O=C(O)c1ccc2c(=O)n3c(nc2c1)/C(=C/c1cccc(Cl)c1Cl)CC3	20	8	5	-3	15	0	·	·
COc1ccccc1CN1CCN(C(=O)c2ccco2)CC1	-8	12	-6	30*	7	-1	-1	92*
COCC1CCN(C(=O)C2CCC(=O)N(C3CCCC3)C2)CC1 (stereo unspecified)	15	-4	-12	15*	16	-5	0	1
C[C@@H]1CN([C@@H](C)CO)C(=O)c2cccc(NC(=O)C3CCCCC3)c2O[C@@H]1CN(C)C(=O)NC1CCCCC1	-3	6	4	-5	6	-3	·	·
CCn1cc(CN2CCN(Cc3ccsc3)C(CCO)C2)cn1 (stereo unspecified)	-5	-5	-3	15*	0	0	0	5
COc1ccc(OC)c(CN2CCN(C(=O)c3cccs3)CC2)c1	-11	-2	-6	33*	2	-1	0.8*	91*
c1ccc(N2[C@@H]3c4ccccc4C[C@H]2c2ccccc23)cc1	·	·	3	0	·	·	·	·
COc1ccc(S(=O)(=O)N/N=C\c2ccccc2F)cc1	3	7	3	15*	-1	4	-1	-5
CN(C)S(=O)(=O)c1cc(NC(=O)CN2CCN(c3ccccc3)CC2)ccc1Cl	16	-6	-8	18*	6	3	-1	45*
SMILES	APJ antag	CXCR6 inh	EBI2 antag	m5-HT2A agonist	CCR6 antagonist	APJ agonist	OPRM1 ag	HTR2A ag conf
c1ccc(N2CCN(c3ccccc3)C2c2cccnc2)cc1	-7	5	2	5	15	-5	·	·
O=S(=O)(c1ccccc1)N1CCC(O)(CSc2ccc(F)cc2)CC1	-6	-9	-7	1	-8	-1	·	·
CCn1cc(/C=C(\NC(=O)c2ccccc2)C(=O)N2CCOCC2)c2ccccc21	-5	0	4	10	5	2	·	·
COCC(C)(C)COS(N)(=O)=O	-40	-6	-3	7	4	-1	·	·
CCOC(=O)N1CCN(C(C(=O)NC2CCCC2)c2ccco2)CC1 (stereo unspecified)	·	·	-2	14	·	·	·	·
O=C(N/N=C/c1ccc(O)c(O)c1)c1cccc(S(=O)(=O)N2CCCCC2)c1	1	0	0	3	2	-1	·	·
OC(CN1CCNCC1)Cn1c2ccccc2c2ccccc21 (stereo unspecified)	-31	-2	3	18*	-3	-3	-1	6
Cc1cccc(C(=O)OCC(=O)N2CCCC2=O)c1O	-12	0	4	-5	3	-4	·	·
CC(C)CC(=O)Nc1ccc(C(=O)COC(=O)CN2C(=O)NC3(CCCCC3C)C2=O)cc1 (stereo unspecified)	22	-9	-10	18*	10	1	0	2
Cc1ccc(Nc2nnc(C)c3ccccc23)c(C)c1	-10	-6	7	7	1	1	·	·
C/C(CC(=O)Nc1ccccc1C#N)=N\NC(=O)c1ccncc1	-11	-10	-12	-6	3	-3	·	·
CC1CCCCC1NC(=O)COC(=O)c1cccn1C (stereo unspecified)	-6	2	0	15*	11	-3	0	-5
COc1ccc(S(=O)(=O)N2CCN(C(=O)CC(C)C)CC2)cc1	10	-7	-3	5	11	-2	·	·
COC(=O)[C@H](Cc1ccc(O)cc1)NC(=O)Cn1cnc2c(OCc3ccccc3)ncnc21	8	-3	-4	15*	-2	0	·	-3
Cc1cc2c3c(c1)C(C)(c1ccccc1)CC(C)(C)N3C(=O)C21C(C#N)=C(N)OC2=C1C(=O)CC(C)(C)C2 (stereo unspecified)	11	9	15	0	4	-1	·	·
